Measured values published in the M2OR odorant receptor database.

Key:
Settings in all cases: stereoisomer not certain
[1] = biological target: T1, OR52I1 (Homo sapiens) (UniProt Q8NGK6)
T1 sequence (whole entry): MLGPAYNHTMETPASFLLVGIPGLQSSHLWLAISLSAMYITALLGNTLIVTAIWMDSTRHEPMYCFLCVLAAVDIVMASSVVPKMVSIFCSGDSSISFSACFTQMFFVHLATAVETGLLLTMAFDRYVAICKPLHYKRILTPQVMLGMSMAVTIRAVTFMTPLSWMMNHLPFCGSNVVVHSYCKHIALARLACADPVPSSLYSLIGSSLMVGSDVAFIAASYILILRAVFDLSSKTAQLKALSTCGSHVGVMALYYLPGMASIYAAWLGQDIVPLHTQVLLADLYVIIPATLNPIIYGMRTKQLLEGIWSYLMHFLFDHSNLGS
In short: (§1)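 Assay methods differ from source to source, frequently being transient luciferase assays in mammalian cell lines. For each receptor–molecule pair, the label responsive (active) applies when the original authors judged the measured signal statistically different from baseline, and non-responsive (inactive) applies otherwise.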

[2] = biological target: T2, OR52I2 (Homo sapiens) (UniProt Q8NH67)
T2 sequence (whole entry): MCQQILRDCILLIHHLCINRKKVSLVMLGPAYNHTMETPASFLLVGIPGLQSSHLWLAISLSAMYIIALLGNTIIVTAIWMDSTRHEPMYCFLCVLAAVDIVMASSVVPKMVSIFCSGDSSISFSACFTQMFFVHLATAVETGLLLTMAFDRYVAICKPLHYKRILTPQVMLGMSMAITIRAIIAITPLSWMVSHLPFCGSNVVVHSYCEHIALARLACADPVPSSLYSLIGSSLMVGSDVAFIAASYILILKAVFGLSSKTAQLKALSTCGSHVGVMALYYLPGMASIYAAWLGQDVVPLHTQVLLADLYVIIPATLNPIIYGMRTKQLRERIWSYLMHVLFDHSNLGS
In short: as §1

[3] = biological target: OR52J3 (Homo sapiens) (UniProt Q8NH60)
In short: as §1

[4] = biological target: T3, OR52K1 (Homo sapiens) (UniProt Q8NGK4)
T3 sequence (whole entry): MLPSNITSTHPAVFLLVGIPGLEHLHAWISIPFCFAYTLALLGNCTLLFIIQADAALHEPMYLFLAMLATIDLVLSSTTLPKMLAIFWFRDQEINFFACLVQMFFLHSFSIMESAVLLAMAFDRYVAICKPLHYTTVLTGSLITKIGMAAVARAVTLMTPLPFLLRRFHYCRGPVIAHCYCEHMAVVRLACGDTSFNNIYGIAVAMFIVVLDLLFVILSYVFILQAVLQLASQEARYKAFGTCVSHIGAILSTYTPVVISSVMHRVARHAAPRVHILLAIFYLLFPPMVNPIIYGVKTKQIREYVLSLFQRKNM
In short: as §1

[5] = biological target: T4, OR52K2 (Homo sapiens) (UniProt Q8NGK3)
T4 sequence (whole entry): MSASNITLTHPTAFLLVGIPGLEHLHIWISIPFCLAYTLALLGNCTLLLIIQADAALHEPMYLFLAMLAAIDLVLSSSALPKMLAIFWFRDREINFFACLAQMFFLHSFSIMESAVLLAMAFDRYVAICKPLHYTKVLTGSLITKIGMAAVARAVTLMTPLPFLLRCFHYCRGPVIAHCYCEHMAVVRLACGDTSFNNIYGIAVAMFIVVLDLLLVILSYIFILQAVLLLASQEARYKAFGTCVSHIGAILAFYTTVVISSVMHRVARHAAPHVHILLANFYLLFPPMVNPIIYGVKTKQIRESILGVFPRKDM
In short: as §1

[6] = biological target: T5, OR52L1 (Homo sapiens) (UniProt Q8NGH7)
T5 sequence (whole entry): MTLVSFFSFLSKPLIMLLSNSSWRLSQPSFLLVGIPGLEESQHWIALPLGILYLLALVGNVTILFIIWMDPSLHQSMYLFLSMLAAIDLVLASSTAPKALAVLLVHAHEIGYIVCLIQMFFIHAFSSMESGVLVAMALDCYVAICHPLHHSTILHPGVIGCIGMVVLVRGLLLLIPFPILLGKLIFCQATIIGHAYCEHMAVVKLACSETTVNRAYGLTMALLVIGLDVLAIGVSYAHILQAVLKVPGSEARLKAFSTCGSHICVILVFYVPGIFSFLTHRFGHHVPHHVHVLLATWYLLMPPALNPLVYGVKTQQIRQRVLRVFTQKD
In short: as §1

[7] = biological target: T6, OR52M1 (Homo sapiens) (UniProt Q8NGK5)
T6 sequence (whole entry): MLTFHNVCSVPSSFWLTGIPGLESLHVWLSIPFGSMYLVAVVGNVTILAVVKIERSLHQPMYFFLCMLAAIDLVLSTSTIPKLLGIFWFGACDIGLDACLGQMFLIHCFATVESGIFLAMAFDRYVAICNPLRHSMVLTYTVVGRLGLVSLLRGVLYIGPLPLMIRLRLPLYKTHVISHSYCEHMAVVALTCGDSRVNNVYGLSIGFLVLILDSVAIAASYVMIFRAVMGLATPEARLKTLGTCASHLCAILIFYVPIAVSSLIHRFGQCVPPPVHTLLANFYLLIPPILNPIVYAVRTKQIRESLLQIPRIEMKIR
In short: as §1

[8] = biological target: T7, OR52N1 (Homo sapiens) (UniProt Q8NH53)
T7 sequence (whole entry): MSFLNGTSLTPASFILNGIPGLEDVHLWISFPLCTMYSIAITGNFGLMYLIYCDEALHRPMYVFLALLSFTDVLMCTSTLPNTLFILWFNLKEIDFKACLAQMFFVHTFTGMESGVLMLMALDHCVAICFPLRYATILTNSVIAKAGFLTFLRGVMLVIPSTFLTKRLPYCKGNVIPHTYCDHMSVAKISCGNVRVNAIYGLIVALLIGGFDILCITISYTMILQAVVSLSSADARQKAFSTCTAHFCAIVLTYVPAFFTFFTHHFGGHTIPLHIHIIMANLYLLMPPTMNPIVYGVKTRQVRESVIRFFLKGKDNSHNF
In short: as §1

[9] = biological target: T8, OR52N2 (Homo sapiens) (UniProt Q8NGI0)
T8 sequence (whole entry): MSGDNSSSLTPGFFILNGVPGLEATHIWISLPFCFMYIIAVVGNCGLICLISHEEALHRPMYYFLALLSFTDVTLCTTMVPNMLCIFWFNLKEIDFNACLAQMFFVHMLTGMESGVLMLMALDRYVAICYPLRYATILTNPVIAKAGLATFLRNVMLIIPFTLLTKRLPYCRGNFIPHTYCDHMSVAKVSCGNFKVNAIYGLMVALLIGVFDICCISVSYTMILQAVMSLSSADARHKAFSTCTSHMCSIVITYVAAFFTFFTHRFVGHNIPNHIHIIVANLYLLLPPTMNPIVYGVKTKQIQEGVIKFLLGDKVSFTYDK
In short: as §1

[10] = biological target: T9, OR52N4 (Homo sapiens) (UniProt Q8NGI2)
T9 sequence (whole entry): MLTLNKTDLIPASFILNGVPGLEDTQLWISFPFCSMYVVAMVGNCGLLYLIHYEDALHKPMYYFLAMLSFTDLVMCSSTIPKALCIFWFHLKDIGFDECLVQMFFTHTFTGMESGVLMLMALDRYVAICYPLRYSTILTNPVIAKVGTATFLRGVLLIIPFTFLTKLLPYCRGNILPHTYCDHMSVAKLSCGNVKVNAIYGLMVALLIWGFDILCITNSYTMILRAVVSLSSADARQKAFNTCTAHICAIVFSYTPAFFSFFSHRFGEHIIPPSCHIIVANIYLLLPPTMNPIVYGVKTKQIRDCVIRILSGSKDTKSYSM
In short: as §1

[11] = biological target: T10, OR52N5 (Homo sapiens) (UniProt Q8NH56)
T10 sequence (whole entry): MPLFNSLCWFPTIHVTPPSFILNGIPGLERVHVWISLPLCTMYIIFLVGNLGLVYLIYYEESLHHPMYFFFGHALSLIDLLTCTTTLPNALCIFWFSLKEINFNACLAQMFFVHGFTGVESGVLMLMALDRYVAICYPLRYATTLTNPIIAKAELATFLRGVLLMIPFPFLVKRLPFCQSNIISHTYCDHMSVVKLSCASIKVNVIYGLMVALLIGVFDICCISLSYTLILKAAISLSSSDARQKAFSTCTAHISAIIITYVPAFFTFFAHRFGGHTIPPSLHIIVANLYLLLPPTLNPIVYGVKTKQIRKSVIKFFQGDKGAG
In short: as §1

[12] = biological target: T11, OR52R1 (Homo sapiens) (UniProt Q8NGF1)
T11 sequence (whole entry): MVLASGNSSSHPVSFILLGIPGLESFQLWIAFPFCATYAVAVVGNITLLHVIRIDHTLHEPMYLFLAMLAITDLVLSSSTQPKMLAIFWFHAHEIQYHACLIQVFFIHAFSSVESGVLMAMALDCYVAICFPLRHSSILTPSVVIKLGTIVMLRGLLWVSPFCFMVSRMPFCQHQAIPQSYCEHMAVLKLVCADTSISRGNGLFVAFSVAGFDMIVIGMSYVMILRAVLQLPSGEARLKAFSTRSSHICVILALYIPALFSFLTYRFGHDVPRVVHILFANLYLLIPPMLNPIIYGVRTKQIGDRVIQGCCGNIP
In short: as §1

[13] = biological target: T12, OR52W1 (Homo sapiens) (UniProt Q6IF63)
T12 sequence (whole entry): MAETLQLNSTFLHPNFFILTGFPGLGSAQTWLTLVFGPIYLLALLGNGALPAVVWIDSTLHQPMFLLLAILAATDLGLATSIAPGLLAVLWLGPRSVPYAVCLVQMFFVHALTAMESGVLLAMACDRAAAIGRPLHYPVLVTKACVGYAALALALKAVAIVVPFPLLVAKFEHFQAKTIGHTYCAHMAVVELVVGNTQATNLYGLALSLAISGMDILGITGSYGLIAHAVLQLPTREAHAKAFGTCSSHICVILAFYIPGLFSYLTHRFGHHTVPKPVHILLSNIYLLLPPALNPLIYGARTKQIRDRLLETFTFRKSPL
In short: as §1

[14] = biological target: OR52Z1P (Homo sapiens) (UniProt P0C646)
In short: as §1

[15] = biological target: T13, OR56A1 (Homo sapiens) (UniProt Q8NGH5)
T13 sequence (whole entry): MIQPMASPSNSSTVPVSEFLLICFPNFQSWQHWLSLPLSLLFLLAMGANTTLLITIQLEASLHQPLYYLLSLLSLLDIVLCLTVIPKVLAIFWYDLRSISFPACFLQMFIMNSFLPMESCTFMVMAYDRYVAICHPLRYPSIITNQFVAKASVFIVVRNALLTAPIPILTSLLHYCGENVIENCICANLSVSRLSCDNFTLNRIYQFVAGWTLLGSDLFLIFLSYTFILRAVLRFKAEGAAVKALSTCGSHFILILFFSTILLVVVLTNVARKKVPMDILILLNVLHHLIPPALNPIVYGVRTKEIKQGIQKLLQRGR
In short: as §1

[16] = biological target: T14, OR56A3 (Homo sapiens) (UniProt Q8NH54)
T14 sequence (whole entry): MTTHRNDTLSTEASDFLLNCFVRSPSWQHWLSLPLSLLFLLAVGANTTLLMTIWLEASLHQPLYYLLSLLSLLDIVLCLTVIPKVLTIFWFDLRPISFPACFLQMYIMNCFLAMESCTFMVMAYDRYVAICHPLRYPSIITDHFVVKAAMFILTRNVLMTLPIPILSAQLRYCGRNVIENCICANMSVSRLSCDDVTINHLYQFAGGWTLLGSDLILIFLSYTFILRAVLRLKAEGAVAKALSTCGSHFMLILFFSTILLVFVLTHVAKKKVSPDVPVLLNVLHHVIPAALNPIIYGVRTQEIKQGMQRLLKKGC
In short: as §1

[17] = biological target: T15, OR56A4 (Homo sapiens) (UniProt Q8NGH8)
T15 sequence (whole entry): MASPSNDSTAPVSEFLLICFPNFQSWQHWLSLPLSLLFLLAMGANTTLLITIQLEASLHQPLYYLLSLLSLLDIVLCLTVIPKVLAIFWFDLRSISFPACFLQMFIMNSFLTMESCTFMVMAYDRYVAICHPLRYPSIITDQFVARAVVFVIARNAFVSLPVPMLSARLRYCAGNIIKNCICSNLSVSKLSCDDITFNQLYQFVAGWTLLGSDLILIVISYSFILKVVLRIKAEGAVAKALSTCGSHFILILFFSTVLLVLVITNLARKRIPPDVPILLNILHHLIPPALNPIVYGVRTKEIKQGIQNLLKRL
In short: as §1

[18] = biological target: T16, OR56A5 (Homo sapiens) (UniProt P0C7T3)
T16 sequence (whole entry): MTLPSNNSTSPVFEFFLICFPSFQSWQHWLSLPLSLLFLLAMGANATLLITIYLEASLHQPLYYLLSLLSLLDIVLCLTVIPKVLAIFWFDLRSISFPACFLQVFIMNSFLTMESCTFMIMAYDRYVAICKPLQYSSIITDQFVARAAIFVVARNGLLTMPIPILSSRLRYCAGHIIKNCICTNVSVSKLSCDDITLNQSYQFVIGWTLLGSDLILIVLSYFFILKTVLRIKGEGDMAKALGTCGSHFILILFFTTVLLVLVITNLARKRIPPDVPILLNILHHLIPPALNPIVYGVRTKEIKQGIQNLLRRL
In short: as §1

[19] = biological target: T17, OR56B1 (Homo sapiens) (UniProt Q8NGI3)
T17 sequence (whole entry): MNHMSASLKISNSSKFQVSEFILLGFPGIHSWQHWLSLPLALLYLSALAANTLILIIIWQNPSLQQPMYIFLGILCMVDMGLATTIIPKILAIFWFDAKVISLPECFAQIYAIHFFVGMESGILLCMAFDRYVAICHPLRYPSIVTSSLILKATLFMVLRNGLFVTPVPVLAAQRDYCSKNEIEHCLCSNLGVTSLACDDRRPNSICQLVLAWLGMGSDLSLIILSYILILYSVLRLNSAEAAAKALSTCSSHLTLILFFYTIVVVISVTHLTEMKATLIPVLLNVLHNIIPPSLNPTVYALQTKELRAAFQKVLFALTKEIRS
In short: as §1

Measured: odorant receptor agonist call

Chain of OR52J3 (Homo sapiens) (Q8NH60 whole entry): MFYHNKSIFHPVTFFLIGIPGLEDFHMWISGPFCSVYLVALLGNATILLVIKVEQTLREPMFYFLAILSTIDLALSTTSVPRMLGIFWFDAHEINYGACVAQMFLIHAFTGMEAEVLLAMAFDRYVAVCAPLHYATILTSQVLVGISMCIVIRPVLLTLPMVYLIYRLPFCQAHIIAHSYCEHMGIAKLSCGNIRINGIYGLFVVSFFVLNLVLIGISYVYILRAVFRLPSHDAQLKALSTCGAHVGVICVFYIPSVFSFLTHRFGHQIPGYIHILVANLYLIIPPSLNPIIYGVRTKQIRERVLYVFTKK
Chain of OR52Z1P (Homo sapiens) (P0C646 whole entry): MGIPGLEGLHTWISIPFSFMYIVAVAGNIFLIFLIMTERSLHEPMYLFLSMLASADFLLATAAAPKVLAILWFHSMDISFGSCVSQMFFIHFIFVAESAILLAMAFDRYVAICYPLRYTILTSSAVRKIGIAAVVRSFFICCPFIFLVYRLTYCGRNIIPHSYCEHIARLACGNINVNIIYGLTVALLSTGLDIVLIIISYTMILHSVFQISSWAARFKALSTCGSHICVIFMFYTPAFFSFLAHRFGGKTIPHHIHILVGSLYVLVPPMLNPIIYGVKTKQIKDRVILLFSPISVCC

CC1CCCCCCCCCCCCC(=O)C1 (configuration not stated)
inactive: all assays above

CCCCCC(S)C(C)CO (configuration not stated)
not listed: [14]
inactive: all other assays above
